According to ChEMBL document CHEMBL1144943, “New amide-bearing benzolactam-based protein kinase C modulators induce enhanced secretion of the amyloid precursor protein metabolite sAPPalpha” (J Med Chem, 2003):

Legend:
AG06848 cell line = test: Ability to enhance […] secretion using human fibroblast AG06848 cell line at 1 uM concentration; format: functional; set-up: unit not given here
Summary of the method: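 AD-patient fibroblasts (AG06848) grown to confluence (about 4–5 days), switched to serum-free DMEM for 2 h, then exposed to 1 μM compound for 3 h with DMSO (below 1%) as solvent control. sAPPα in conditioned medium measured by SDS-PAGE immunoblot with antibody 6E10, loading corrected for total cell protein. Densitometry expressed relative to DMSO-treated cells; 3–6 independent experiments.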

Mus musculus [1] = species on record: Mus musculus; test: Compound was evaluated for induction of hyperplasia after four applications at dose 10 (micro/application); 1-3; format: functional
[2] = biological target: Protein kinase C alpha type (Homo sapiens, UniProt P17252); test: Displacement of PDBU from recombinant Protein kinase C alpha with phosphatidylserine
Mus musculus [3] = species on record: Mus musculus; test: Compound was evaluated for induction of hyperplasia after single application at dose 3 (micro/application); 1-2; format: functional
Mus musculus [4] = species on record: Mus musculus; test: Compound was evaluated for induction of hyperplasia after single application at dose 1 (micro/application); 1-2; format: functional
Mus musculus [5] = species on record: Mus musculus; test: Compound was evaluated for induction of hyperplasia after four applications at dose 1 (micro/application); 1-2; format: functional
Mus musculus [6] = species on record: Mus musculus; test: Compound was evaluated for induction of hyperplasia after four applications at dose 3 (micro/application); 1-2; format: functional
Mus musculus [7] = species on record: Mus musculus; test: Compound was evaluated for induction of hyperplasia after single application at dose 10 (micro/application); 1-2; format: functional
Mus musculus [8] = species on record: Mus musculus; test: Compound was evaluated for induction of hyperplasia after four application at dose 300 (micro/application); format: functional
Mus musculus [9] = species on record: Mus musculus; test: Compound was evaluated for induction of hyperplasia after single application at dose 10 (micro/application); format: functional
Mus musculus [10] = species on record: Mus musculus; test: Compound was evaluated for induction of hyperplasia after single application at dose 3 (micro/application); format: functional
Mus musculus [11] = species on record: Mus musculus; test: Compound was evaluated for induction of hyperplasia after single application at dose 100 (micro/application); format: functional
Mus musculus [12] = species on record: Mus musculus; test: Compound was evaluated for induction of hyperplasia after four application at dose 30 (micro/application); format: functional
Mus musculus [13] = species on record: Mus musculus; test: Compound was evaluated for induction of hyperplasia after four application at dose 100 (micro/application); format: functional
Mus musculus [14] = species on record: Mus musculus; test: Compound was evaluated for induction of hyperplasia after single application at dose 300 (micro/application); format: functional
Mus musculus [15] = species on record: Mus musculus; test: Compound was evaluated for induction of hyperplasia after four application at dose 10 (micro/application); format: functional
Mus musculus [16] = species on record: Mus musculus; test: Compound was evaluated for induction of hyperplasia after single application at dose 30 (micro/application); format: functional
Mus musculus [17] = species on record: Mus musculus; test: Compound was evaluated for induction of hyperplasia after four application at dose 3 (micro/application); format: functional

Row | Compound | Activity (AG06848 cell line) | Ki [2] [nM] | also measured
1 | CC(C)[C@H]1C(=O)N[C@H](CO)Cc2cc(NC(=O)CCCCc3ccc(C(F)(F)F)cc3)ccc2N1C | 30 | 12.5 | Epidermal thickness (Mus musculus [1]): 1; Epidermal thickness (Mus musculus [3]): 1; Epidermal thickness (Mus musculus [4]): 1; Epidermal thickness (Mus musculus [5]): 1; Epidermal thickness (Mus musculus [6]): 1; Epidermal thickness (Mus musculus [7]): 1
2 | CC(C)[C@H]1C(=O)N[C@H](CO)Cc2cc(NC(=O)CCCCc3ccc(CCC(F)(F)C(F)(F)C(F)(F)C(F)(F)C(F)(F)C(F)(F)F)cc3)ccc2N1C | 20 | 9.2 | 
3 | CC(C)[C@H]1C(=O)N[C@H](CO)Cc2cc(NC(=O)/C=C/C=C/c3ccc(/C=C/C(F)(F)C(F)(F)C(F)(F)C(F)(F)C(F)(F)C(F)(F)F)cc3)ccc2N1C | 10 | 11.2 | 
4 | CC(C)[C@H]1C(=O)N[C@H](CO)Cc2cc(NC(=O)/C=C/C=C/c3cc(C(F)(F)F)cc(C(F)(F)F)c3)ccc2N1C | 20 | 5.6 | 
5 | CC(C)[C@H]1C(=O)N[C@H](CO)Cc2cc(NC(=O)/C=C/C=C/c3ccc(C(F)(F)F)cc3)ccc2N1C | 40 | 11.9 | Epidermal thickness (Mus musculus [8]): 3; Epidermal thickness (Mus musculus [9]): 1; Epidermal thickness (Mus musculus [10]): 1; Epidermal thickness (Mus musculus [11]): 1; Epidermal thickness (Mus musculus [12]): 1; Epidermal thickness (Mus musculus [13]): 2; Epidermal thickness (Mus musculus [14]): 2; Epidermal thickness (Mus musculus [15]): 1; Epidermal thickness (Mus musculus [16]): 1; Epidermal thickness (Mus musculus [17]): 1
6 | CC(C)[C@H]1C(=O)N[C@H](CO)Cc2cc(NC(=O)/C=C/C=C/c3ccccc3)ccc2N1C | 20 | 15.8 | 
7 | CC(C)[C@H]1C(=O)N[C@H](CO)Cc2cc(NC(=O)CCCCc3cc(C(F)(F)F)cc(C(F)(F)F)c3)ccc2N1C | 0 | 7.8 | 
8 | CC(C)[C@H]1C(=O)N[C@H](CO)Cc2cc(NC(=O)CCCCc3ccccc3)ccc2N1C | 30 | 34.2 | 
9 | CCCCCC(=O)Nc1ccc2c(c1)C[C@@H](CO)NC(=O)[C@H](C(C)C)N2C | 30 |  | 
10 | C/C=C/C=C/C(=O)Nc1ccc2c(c1)C[C@@H](CO)NC(=O)[C@H](C(C)C)N2C | 10 | 1970 | 
11 | CCCCCCCCC#Cc1ccc2c(c1)C[C@@H](CO)NC(=O)[C@H](C(C)C)N2C | 0 |  | 
